Most compounds without a hit are left out; they make up all but 2.6% or so of the library.
Vif inh – inhibitors of HIV Vif; inhibition, % at 7.49 µM; hit rate 0.35% among 340,000; HEK293T cells, Vif self-association by quenched fluorescence, imaging, 24 h; in the data active = inhibition above about 50%, passing the limit was not always enough; inconclusive = no clear call, values can overlap the other calls; inactive = below about 31%
S100A4 inh HTS – S100A4-myosin IIA interaction inhibition. hit rate 0.14% among 360,000. AID 652163. S100A4/TAMRA-MyoIIA peptide fluorescence polarization. inhibition, % at 10.7 µM;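 active = mean inhibition of at least 70% across replicates, with every replicate also reaching that level; inconclusive = mean inhibition reaches 70% but some replicates fall short; inactive = mean inhibition below 70%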
Target sequence (P26447 whole entry, looked up): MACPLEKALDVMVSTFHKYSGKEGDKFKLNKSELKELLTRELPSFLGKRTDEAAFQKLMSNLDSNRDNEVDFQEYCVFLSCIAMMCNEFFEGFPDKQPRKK
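Assay system: human S100A4 monomer with TAMRA-labelled myosin IIA peptide / Buffer or medium: Calcium-containing HEPES buffer, pH 7.2 / Reagent: TAMRA-labelled myosin IIA heavy-chain peptide probe, 5 nM / Compound: one dose per compound / Timing: polarization read 5 min after assay mix addition, stable 5–60 min / Benchmarks: neutral control DMSO, positive control TFP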
HIV Env fusion – blocks HIV Env-driven cell-cell fusion; HeLa-JRFL Env/CEM21 cell fusion, luciferase; inhibition, % at 12.3 µM; hit rate 1.1% among 360,000; AID 651610;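 active = mean replicate inhibition score of at least 50 and every replicate individually at or above 50; inconclusive = only one of the two criteria met; inactive = mean below 50 and not all replicates reaching 50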;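 also: 0% = plate neutral controls and 100% = maraviroc near 300 nM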
Ecoli rRNA inh – inhibits bacterial ribosomal RNA function over humanized ribosomes. E. coli WT GFP vs humanized-ribosome RFP mutants, fluorescence, 24 h; active compounds read low; DMSO median 0, no signal -100. GFP signal change (wild-type ribosome), % (concentration not given with the values). hit rate 1.6% among 350,000;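 active = significant combined selectivity score with lowered wild-type GFP, culture density cut under 30%, mutant RFP and density less affected; inactive = any of these conditions unmet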
miR-122 sensor – blocks miR-122 activity in Huh7 sensor cells; Huh7 miR-122 Renilla luciferase sensor, 48 h; neutral wells = 0, positive control = 100; activation (reporter increase), % at 12.5 µM; hit rate 0.3% among 340,000;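 active = mean replicate activation score at least 90 and every replicate individually at or above 90; inconclusive = only one of the two criteria met; inactive = neither criterion met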;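 also: higher luciferase means less miR-122 activity so hits act as miR-122 inhibitors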
FN deposit inh – fibronectin deposition inhibition; inhibition, % at 12.6 µM; AH1F fibroblasts, Alexa488-fibronectin deposition fluorescence, overnight; hit rate 0.086% among 350,000;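 active = mean inhibition across replicates of 30% or more, regardless of how many single replicates reach that level; inconclusive = mean under 30% yet at least half of replicates reach 30%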;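 also: positive control wells lacked labelled fibronectin entirely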
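Test system: AH1F fibroblast monolayer depositing Alexa488-labelled fibronectin into matrix. Input: 10000 cells per well. Technique: fluorescence, ex 485 nm, em 525 nm. Buffer or medium: DMEM plus 2% serum, read in PBS. Timing: 1 h cell adhesion before compound, then overnight fibronectin incubation. Compound: single dose, pinned. Read-out basis: inhibition from reduced deposited-fibronectin fluorescence.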
HepG2 cytotox – HepG2 cell cytotoxicity. shares compounds with Ecoli rRNA inh. HepG2 viability, ATP luminescence, 72 h. activity change, negative = cytotoxicity, unspecified at 26 µM. 30 tested, under 10 active;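 active = compounds whose fitted half-maximal signal-loss concentration is at most twice their highest valid dose; inconclusive = flat curve with 30 to 70% signal loss, or poor fit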
AID977621 – wild-type E. coli growth inhibition versus H69 humanized strain – H69 mutant RFP, wild-type GFP, cherry-pick, dose response. activity change, negative = inhibition at 50 µM. fluorescence, 24 h. AID 977621. shares compounds with Ecoli rRNA inh. 1,900 tested, under 10 active;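 active = Wild-type ribosome reporter drop at least double the humanized mutant ribosome reporter drop, growth loss under a set limit; inconclusive = no clear call, values can overlap the other calls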;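 also: wild-type GFP and H69 mutant RFP strains grown together 50/50 in each well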
AID977628 – growth of wild-type and h24-humanized E. coli strains – h24 mutant RFP vs wild-type GFP, cherry-pick, dose response; shares compounds with Ecoli rRNA inh; E. coli WT GFP strain growth, fluorescence, 24 h; activity change, negative = inhibition at 50 µM; 1,900 tested, under 10 active; AID 977628;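 active = compound lowering the normal-ribosome reporter at least twice as much as the humanized-ribosome reporter, growth loss under a set limit; inconclusive = no clear call, values can overlap the other calls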;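 also: wild-type GFP and h24 humanized RFP strains co-cultured 1 to 1 per well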
The depositor's hits bear a star; [ ] = another dose, or the depositor's remark.

What do the screens show for `CC(C)CN1C(=O)c2ccc(C(=O)Nc3ccncc3)cc2C1=O`?
S100A4 inh HTS: -2; Ecoli rRNA inh: -25*; miR-122 sensor: -6; AID977628: -9.2

What do the screens show for `CCOc1ccc(OC(=O)C(CCS(C)(=O)=O)N2C(=O)c3ccccc3C2=O)cc1` (stereo not given)?
Vif inh: 5; S100A4 inh HTS: 1; HIV Env fusion: -16; Ecoli rRNA inh: 1; miR-122 sensor: 1; FN deposit inh: 9

What do the screens show for `COc1ccc(C(=O)n2cnc3ccccc32)cc1[N+](=O)[O-]`?
Vif inh: -1; S100A4 inh HTS: -2; HIV Env fusion: -19; Ecoli rRNA inh: -27*; miR-122 sensor: 5; FN deposit inh: 6; AID977621: 5.4; AID977628: 4.4

What do the screens show for `C[C@H]1CN([C@@H](C)CO)C(=O)c2cc(-c3ccc(C#N)cc3)cnc2O[C@@H]1CN(C)C(=O)c1ccccc1`?
S100A4 inh HTS: 0; HIV Env fusion: -5[16.7 µM]; Ecoli rRNA inh: -4; miR-122 sensor: -6[16.7 µM]; FN deposit inh: 9

What do the screens show for `Cc1ccc(NC(=O)C[n+]2cc(-c3ccccc3)n3c2CCC3)cc1`?
Vif inh: 0; S100A4 inh HTS: 1; HIV Env fusion: -2; Ecoli rRNA inh: -40*; miR-122 sensor: 0; FN deposit inh: 0; AID977621: 4.9; AID977628: inconclusive

How did C(=C(c1ccccc1)c1ccccc1)c1ccccn1 do in these assays?
Vif inh: -9; S100A4 inh HTS: 2; HIV Env fusion: 13; Ecoli rRNA inh: -39*; miR-122 sensor: -3; FN deposit inh: -3; AID977621: -1.8

Results for O=C(c1cccc(F)c1)N1C[C@H]2[C@@H](c3ccccc31)[C@H](CO)N2C(=O)c1ccc(F)cc1 ?
S100A4 inh HTS: -11; Ecoli rRNA inh: 3; miR-122 sensor: -25[16.7 µM]

How did O=C(Cn1c(C(=O)NCC2CCCO2)cc2sccc21)c1ccccc1 (stereo not given) do in these assays?
Vif inh: -13; S100A4 inh HTS: 0; miR-122 sensor: -20

What do the screens show for `CC(C)CNc1nc(S(=O)(=O)c2ccccc2)c(Cl)s1`?
Vif inh: -4; S100A4 inh HTS: 1; HIV Env fusion: 9; Ecoli rRNA inh: -40*; miR-122 sensor: 5; FN deposit inh: -6; AID977621: inconclusive; AID977628: -9.2

What do the screens show for `Cc1ccc(-c2cc[n+](Cc3ccccc3)cc2)cc1`?
Vif inh: 1; S100A4 inh HTS: 3; HIV Env fusion: 35; Ecoli rRNA inh: -32*; FN deposit inh: -4; AID977621: -7.8; AID977628: inconclusive

How did CN(C)S(=O)(=O)c1ccc(C(=O)NC(=O)CSc2ccccc2)cc1 do in these assays?
Vif inh: -2; HIV Env fusion: 0; FN deposit inh: -7

What do the screens show for `COc1ccc(-c2nc3ccc(Cl)cn3c2Cc2cccc(F)c2)cc1OC`?
S100A4 inh HTS: -15; HIV Env fusion: 15; Ecoli rRNA inh: -21*; miR-122 sensor: 3; FN deposit inh: 8; AID977621: inconclusive

How did O=C(Nc1ccc(Cl)c(Cl)c1)N[C@@H]1CC[C@@H](CCn2cc(C3CCCCC3)nn2)O[C@H]1CO do in these assays?
S100A4 inh HTS: 40; HIV Env fusion: -5[16.7 µM]; Ecoli rRNA inh: -42*; FN deposit inh: 1; AID977621: inconclusive; AID977628: inconclusive

What do the screens show for `COc1ccc(C(=O)Nc2cccc(NC(=O)c3cccs3)c2)cc1`?
Vif inh: 4; S100A4 inh HTS: -1; HIV Env fusion: -21; Ecoli rRNA inh: -2; FN deposit inh: -6

What do the screens show for `COc1ccc2[nH]c3c(=O)n(CCCCC(=O)NCCC(C)C)c(=S)[nH]c3c2c1`?
Vif inh: 6; S100A4 inh HTS: 3; HIV Env fusion: 1; Ecoli rRNA inh: -25*; FN deposit inh: -6; HepG2 cytotox: 11

Results for O=C(CSc1ccccc1)NCCCc1ccccc1 ?
Vif inh: -6; S100A4 inh HTS: 0; HIV Env fusion: 3; Ecoli rRNA inh: -23*; miR-122 sensor: -9; AID977621: -5.6; AID977628: inconclusive

What do the screens show for `CN(CC(=O)Nc1ccccc1Cl)C(=O)c1cccc(S(=O)(=O)N2CCN(c3ccccc3)CC2)c1`?
Vif inh: -3; S100A4 inh HTS: -3; Ecoli rRNA inh: -6; miR-122 sensor: -4

How did CC(C)CC#Cc1ccc([C@H]2[C@@H](CO)N3CCCCN(S(=O)(=O)Cc4ccccc4)C[C@H]23)cc1 do in these assays?
S100A4 inh HTS: 13; Ecoli rRNA inh: -21*; miR-122 sensor: -35[16.7 µM]; AID977628: inconclusive

How did COCCCNC(=O)C[C@@H]1C[C@@]2(C(=O)OC)CCCCC=C2N(Cc2ccccc2)C1=O do in these assays?
S100A4 inh HTS: -7; HIV Env fusion: -5; Ecoli rRNA inh: -12

How did CCn1c(/C=C/N(C(C)=O)c2ccccc2)[n+](CC)c2ccc(Cl)cc21 do in these assays?
Vif inh: 0; S100A4 inh HTS: -4; Ecoli rRNA inh: 7; miR-122 sensor: -4; FN deposit inh: -5

What do the screens show for `O=S1(=O)N[C@H](Cc2ccccc2)COc2cc(N3CCC[C@H]3CO)ccc21`?
S100A4 inh HTS: -4; Ecoli rRNA inh: -13; FN deposit inh: 2

How did CC(=O)Nc1cccc(Nc2nc(-c3ccccc3)nc3ccccc23)c1 do in these assays?
Vif inh: -20; S100A4 inh HTS: 1; HIV Env fusion: 3; Ecoli rRNA inh: -22*; AID977628: inconclusive

What do the screens show for `Cc1cc(OCC(=O)N(Cc2ccco2)C2CCS(=O)(=O)C2)ccc1Cl` (stereo not given)?
Vif inh: 11; S100A4 inh HTS: 3; HIV Env fusion: 20; Ecoli rRNA inh: -19*; miR-122 sensor: -4; FN deposit inh: 10; AID977621: inconclusive
